# Measured values gathered from unrelated publications.
# Protocols differ between the studies behind these lines.
# Cell line: Jurkat
# Effect on: cell growth or viability
SMILES,test,setting,IC50
CCCCN(Cc1ccc(C(=O)NO)cc1)C(=O)Nc1ccccc1,ATP luminescence,72 h,7410 nM
O=C1CCCCC1C1C2C=CC=CC1C(C1CC1)=C2 (stereo not drawn),flow cytometry,,39 nM
CC(=O)O[C@H](C)C(=O)CCCCCCC(=O)Nc1ccccc1,thymidine uptake,,> 100000 nM
CCCCCC/C=C1\CC2C=CC=CC1C2C1CCCCC1=O (stereo not drawn),flow cytometry,,29 nM
COc1cc(/C=C/C(=O)CC(=O)/C=C/c2ccc(O)c(OC)c2)ccc1O,MTT,48 h,28.9 µg/mL
O=C1CCCCC1C1C2C=CC=CC1/C(=C/Cc1ccccc1)C2 (stereo not drawn),flow cytometry,,61 nM
COCCOCOc1cc(O)c(-c2cc(-c3ccc(C(=O)O)cc3)no2)cc1C12CC3CC(CC(C3)C1)C2,ATP luminescence,24 h,1950 nM
C[C@@H](O)C(=O)CCCCCCC(=O)Nc1ccccc1,thymidine uptake,,92000 nM
COCCOCOc1ccc(C(=O)/C=C/c2ccc(C(=O)O)cc2)cc1C12CC3CC(CC(C3)C1)C2,ATP luminescence,24 h,1800 nM
CCCON(Cc1ccc(C(=O)NO)cc1)C(=O)Nc1ccccc1,ATP luminescence,72 h,7090 nM
COc1cccc2c1C(=O)c1c(O)c3c(c(O)c1C2=O)C[C@@](O)(C(=O)CO)C[C@@H]3O[C@H]1C[C@H](N)[C@H](O)[C@H](C)O1,MTT,48 h,2.5 µg/mL
CCCCCCCCC1=CC2C=CC=CC1C2C1CCCCC1=O (stereo not drawn),flow cytometry,,79 nM
COc1ccc(/C=C\c2cc(OC)c(OC)c(OC)c2)cc1O,,,5 nM
CC(=O)O[C@H]1C(=O)[C@@]2(C)[C@H]([C@H](OC(=O)c3ccccc3)[C@]3(O)C[C@H](OC(=O)[C@H](O)[C@@H](NC(=O)c4ccccc4)c4ccccc4)C(C)=C1C3(C)C)[C@]1(OC(C)=O)CO[C@@H]1C[C@@H]2O,,72 h,2.8 nM
CC[C@]1(O)C[C@H]2CN(CCc3c([nH]c4ccccc34)[C@@](C(=O)OC)(c3cc4c(cc3OC)N(C=O)[C@H]3[C@@](O)(C(=O)OC)[C@H](OC(C)=O)[C@]5(CC)C=CCN6CC[C@]43[C@@H]65)C2)C1,MTT,,1.1 nM
